Reference: ChEMBL document CHEMBL1153215, “Investigation of the sequence and length dependence for cell-penetrating prenylated peptides” (Bioorg Med Chem Lett, 2010)
Where a SMILES comes first, the peptide text is derived from it. Bridges are numbered along the chain shown (N, C = ends). Roman numbers before positions name the chains, in order. The star is where a group is joined. Geranylgeranyl = CC(C)=CCC/C(C)=C/CC/C(C)=C/CC/C(C)=C/C*; Acryloyl(2E,3-(2-furyl)) = O=C(/C=C/c1ccco1)*

What was measured:
Format in all cases: ADME, cell-based
[1] = tested on: HeLa; experiment: Cellular uptake in human HeLa cells at 0.3 to 3 uM after 1 hr by confocal laser-scanning microscopy
Method in brief: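 Fluorescein-labelled peptides were incubated with HeLa cells for 1 h, then the cells were washed. Cells were either fixed in 3.7% formaldehyde (1 μM peptide) or imaged live without fixation (3 μM peptide). Hoechst stained the nucleus and wheat germ agglutinin–Alexa Fluor 594 stained the plasma membrane. Internalization was viewed by confocal microscopy.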

[2] = tested on: HeLa; experiment: Cellular uptake in human HeLa cells at 0.3 to 3 uM by FACS
Method in brief: (§1)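 HeLa cells were incubated with 0.3, 1.0 or 3.0 μM fluorescein-linked peptide for 1 h at 37 °C. Cells were then trypsinized and washed to remove surface-bound peptide. Fluorescence of 10,000 cells was read by flow cytometry, in triplicate. Values are geometric mean relative fluorescence ± standard deviation.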

[3] = tested on: HeLa; experiment: Cellular uptake in human HeLa cells at […] at 4 degC condition by FACS
Method in brief: as §1, with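 “with” for “with 0.3,”, “1.0” for “1.0 or 3.0”, “at 4 °C,” for “for 1 h”, “°C, or under ATP-depleting conditions.” for “°C.”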

[4] = tested on: HeLa; experiment: Cellular uptake in human HeLa cells at 0.3 to 3 uM at 37 degC condition by FACS; method in brief: as §1

Measured: Activity

CC[C@H](C)[C@H](NC(=O)[C@H](CCCCN)NC(=O)[C@@H](NC(=O)[C@H](CC(N)=O)NC(=O)[C@H](CCCNC(=N)N)NC(=O)[C@@H](N)CSSC[C@H](NC(=O)[C@H](CCCNC(=N)N)NC(=O)[C@H](CCCNC(=N)N)NC(=O)[C@H](CO)NC(=O)[C@H](CCCCN)NC(=O)[C@H](CCCCN)NC(=O)/C=C/c1ccco1)C(=O)N[C@H](C(=O)N[C@@H](CC(C)C)C(=O)N[C@@H](CC(C)C)C(=O)O)C(C)C)[C@@H](C)CC)C(=O)N[C@@H](Cc1c[nH]c2ccccc12)C(=O)N[C@@H](Cc1ccccc1)C(=O)N[C@@H](CCC(N)=O)C(=O)N[C@@H](CC(N)=O)C(=O)N[C@@H](CCCNC(=N)N)C(=O)N[C@@H](CCCNC(=N)N)C(=O)N[C@@H](CC(N)=O)C(=O)N[C@@H](CC(C)C)C(=O)N[C@@H](CCCCN)C(=O)N[C@@H](Cc1c[nH]c2ccccc12)C(=O)N[C@@H](CCCCN)C(=O)N[C@@H](CCCCN)C(=O)O (I: H-CRNIKIWFQNRRNLKWKK-OH / II: {Acryloyl(2E,3-(2-furyl))}-KKSRRCVLL-OH; disulfide I:1-II:6)
Active: all assays above

CC(C)=CCC/C(C)=C/CC/C(C)=C/CC/C(C)=C/CSC[C@H](NC(=O)[C@H](CCCNC(=N)N)NC(=O)[C@H](CCCNC(=N)N)NC(=O)/C=C/c1ccco1)C(N)=O
Active: all assays above

CC(C)=CCC/C(C)=C/CC/C(C)=C/CC/C(C)=C/CSC[C@H](NC(=O)[C@H](CCCNC(=N)N)NC(=O)/C=C/c1ccco1)C(N)=O
Active: all assays above

CC(=O)N[C@@H](CCCCNC(=O)/C=C/c1ccco1)C(=O)N[C@@H](C)C(=O)N[C@@H](CO)C(=O)N[C@@H](CCCNC(=N)N)C(=O)N[C@@H](CCCNC(=N)N)C(=O)N[C@@H](CSC/C=C(\C)CC/C=C(\C)CC/C=C(\C)CCC=C(C)C)C(N)=O (Ac-K(Acryloyl(2E,3-(2-furyl)))ASRRC(Geranylgeranyl)-NH2)
Active: all assays above

CC(=O)N[C@@H](CCCCNC(=O)/C=C/c1ccco1)C(=O)N[C@@H](C)C(=O)N[C@@H](C)C(=O)N[C@@H](C)C(=O)N[C@@H](CO)C(=O)N[C@@H](CCCNC(=N)N)C(=O)N[C@@H](CCCNC(=N)N)C(=O)N[C@@H](CSC/C=C(\C)CC/C=C(\C)CC/C=C(\C)CCC=C(C)C)C(N)=O (Ac-K(Acryloyl(2E,3-(2-furyl)))AAASRRC(Geranylgeranyl)-NH2)
Active: all assays above
